In ChEMBL document CHEMBL1152560, “Substituted 2-arylbenzothiazoles as kinase inhibitors: hit-to-lead optimization” (Bioorg Med Chem, 2009):

Tests used:
[1] = target: Calcium/calmodulin-dependent protein kinase type 1D (Homo sapiens) (UniProt Q8IU85); experiment: Residual activity of CAMK1D at 1 uM by microplate scintillation counting
[2] = target: Ribosomal protein S6 kinase alpha-4 (Homo sapiens) (UniProt O75676); experiment: Residual activity of RPS6KA4 at 10 uM by microplate scintillation counting
[3] = target: T1, Serine/threonine-protein kinase Chk1 (Homo sapiens) (UniProt O14757); experiment: Residual activity of CHK1 at 1 uM by microplate scintillation counting
T1 sequence (whole entry): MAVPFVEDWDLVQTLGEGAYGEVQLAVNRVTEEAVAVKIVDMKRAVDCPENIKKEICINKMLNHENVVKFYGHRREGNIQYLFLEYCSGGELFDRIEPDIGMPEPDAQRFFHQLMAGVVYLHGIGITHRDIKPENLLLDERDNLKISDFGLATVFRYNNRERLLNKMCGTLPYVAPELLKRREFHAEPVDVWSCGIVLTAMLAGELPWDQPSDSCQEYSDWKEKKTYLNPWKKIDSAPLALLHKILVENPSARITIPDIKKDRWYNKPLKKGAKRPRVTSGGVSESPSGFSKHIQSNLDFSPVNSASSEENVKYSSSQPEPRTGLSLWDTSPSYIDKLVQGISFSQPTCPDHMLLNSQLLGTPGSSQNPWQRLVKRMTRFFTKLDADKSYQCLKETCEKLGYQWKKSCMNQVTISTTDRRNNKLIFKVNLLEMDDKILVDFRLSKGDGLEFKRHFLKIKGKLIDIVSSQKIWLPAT

[4] = target: T2, Lymphokine-activated killer T-cell-originated protein kinase (Homo sapiens) (UniProt Q96KB5); experiment: Residual activity of PBK at 0.1 uM by microplate scintillation counting
T2 sequence (whole entry): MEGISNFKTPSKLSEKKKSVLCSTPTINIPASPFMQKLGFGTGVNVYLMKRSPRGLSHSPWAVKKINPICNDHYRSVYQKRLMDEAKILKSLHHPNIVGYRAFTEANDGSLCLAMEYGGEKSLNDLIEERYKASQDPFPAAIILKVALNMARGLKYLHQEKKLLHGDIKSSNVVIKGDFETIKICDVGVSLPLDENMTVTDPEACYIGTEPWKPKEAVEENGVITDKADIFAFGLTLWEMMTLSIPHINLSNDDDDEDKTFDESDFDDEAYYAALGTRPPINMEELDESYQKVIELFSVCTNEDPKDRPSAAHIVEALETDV

[5] = target: Fibroblast growth factor receptor 4 (Homo sapiens) (UniProt P22455); experiment: Residual activity of FGFR4 at 10 uM by microplate scintillation counting
[6] = target: Proto-oncogene tyrosine-protein kinase ROS (Homo sapiens) (UniProt P08922); experiment: Residual activity of ROS at 10 uM by microplate scintillation counting
[7] = target: Calcium/calmodulin-dependent protein kinase type II subunit delta (Homo sapiens) (UniProt Q13557); experiment: Residual activity of CAMK2D at 1 uM by microplate scintillation counting
Aurora kinase A = target: T3, Aurora kinase A (Homo sapiens, UniProt O14965); experiment: Inhibition of Aurora-A by microplate scintillation counting
T3 sequence (O14965 whole entry): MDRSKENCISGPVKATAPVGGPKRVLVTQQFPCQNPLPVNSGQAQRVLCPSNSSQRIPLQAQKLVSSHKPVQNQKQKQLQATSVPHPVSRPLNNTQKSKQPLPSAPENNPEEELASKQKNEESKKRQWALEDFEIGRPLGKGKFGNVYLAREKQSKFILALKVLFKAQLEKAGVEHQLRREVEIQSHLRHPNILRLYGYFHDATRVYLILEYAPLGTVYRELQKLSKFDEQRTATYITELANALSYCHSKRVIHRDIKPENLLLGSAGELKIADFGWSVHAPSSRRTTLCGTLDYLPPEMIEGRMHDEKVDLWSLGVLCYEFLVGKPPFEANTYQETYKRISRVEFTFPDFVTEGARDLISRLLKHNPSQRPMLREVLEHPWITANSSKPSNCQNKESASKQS
Outline: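 Substrates: tetra(LRRWSLG) for Aurora A/B; poly(Ala,Glu,Lys,Tyr)6:2:5:1 for PDGFRβ; poly(Glu,Tyr)4:1 for TIE2 and VEGFR2. Stopped with 2% H3PO4.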

[8] = target: Casein kinase I isoform epsilon (Homo sapiens) (UniProt P49674); experiment: Residual activity of CK1epsilon at 0.1 uM by microplate scintillation counting
[9] = target: Protein kinase C delta type (Homo sapiens) (UniProt Q05655); experiment: Residual activity of PKCdelta at 1 uM by microplate scintillation counting
[10] = target: T4, Ephrin type-A receptor 3 (Homo sapiens) (UniProt P29320); experiment: Residual activity of EPHA3 at 10 uM by microplate scintillation counting
T4 sequence (whole entry): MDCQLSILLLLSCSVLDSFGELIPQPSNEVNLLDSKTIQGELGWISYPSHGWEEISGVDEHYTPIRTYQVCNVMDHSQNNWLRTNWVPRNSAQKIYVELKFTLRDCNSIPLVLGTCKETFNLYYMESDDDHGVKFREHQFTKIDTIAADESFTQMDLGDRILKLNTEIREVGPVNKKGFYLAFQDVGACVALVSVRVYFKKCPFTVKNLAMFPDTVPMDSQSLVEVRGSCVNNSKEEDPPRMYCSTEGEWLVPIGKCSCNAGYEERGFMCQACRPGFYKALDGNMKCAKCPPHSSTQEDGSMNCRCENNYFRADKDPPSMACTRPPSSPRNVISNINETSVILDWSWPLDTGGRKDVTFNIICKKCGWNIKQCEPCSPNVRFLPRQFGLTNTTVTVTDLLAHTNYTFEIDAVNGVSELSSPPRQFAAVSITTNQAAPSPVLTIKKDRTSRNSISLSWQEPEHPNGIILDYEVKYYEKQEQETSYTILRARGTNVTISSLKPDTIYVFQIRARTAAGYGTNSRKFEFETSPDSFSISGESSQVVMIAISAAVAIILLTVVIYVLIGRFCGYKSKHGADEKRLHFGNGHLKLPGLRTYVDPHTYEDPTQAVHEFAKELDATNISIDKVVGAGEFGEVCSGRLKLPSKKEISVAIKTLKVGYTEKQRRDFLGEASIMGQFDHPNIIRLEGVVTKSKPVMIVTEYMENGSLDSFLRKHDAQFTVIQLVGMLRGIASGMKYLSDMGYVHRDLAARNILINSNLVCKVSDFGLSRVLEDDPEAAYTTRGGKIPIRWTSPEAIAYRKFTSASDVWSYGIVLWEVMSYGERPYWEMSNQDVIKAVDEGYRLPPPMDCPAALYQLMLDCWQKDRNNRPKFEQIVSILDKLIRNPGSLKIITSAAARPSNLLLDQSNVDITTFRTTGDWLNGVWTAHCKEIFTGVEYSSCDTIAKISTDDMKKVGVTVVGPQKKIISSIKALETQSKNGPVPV

[11] = target: Ephrin type-A receptor 2 (Homo sapiens) (UniProt P29317); experiment: Residual activity of EPHA2 at 1 uM by microplate scintillation counting
[12] = target: Insulin receptor-related protein (Homo sapiens) (UniProt P14616); experiment: Residual activity of INSRR at 1 uM by microplate scintillation counting
Sequence of Insulin receptor-related protein (Homo sapiens) (P14616 27-742 limits assumed): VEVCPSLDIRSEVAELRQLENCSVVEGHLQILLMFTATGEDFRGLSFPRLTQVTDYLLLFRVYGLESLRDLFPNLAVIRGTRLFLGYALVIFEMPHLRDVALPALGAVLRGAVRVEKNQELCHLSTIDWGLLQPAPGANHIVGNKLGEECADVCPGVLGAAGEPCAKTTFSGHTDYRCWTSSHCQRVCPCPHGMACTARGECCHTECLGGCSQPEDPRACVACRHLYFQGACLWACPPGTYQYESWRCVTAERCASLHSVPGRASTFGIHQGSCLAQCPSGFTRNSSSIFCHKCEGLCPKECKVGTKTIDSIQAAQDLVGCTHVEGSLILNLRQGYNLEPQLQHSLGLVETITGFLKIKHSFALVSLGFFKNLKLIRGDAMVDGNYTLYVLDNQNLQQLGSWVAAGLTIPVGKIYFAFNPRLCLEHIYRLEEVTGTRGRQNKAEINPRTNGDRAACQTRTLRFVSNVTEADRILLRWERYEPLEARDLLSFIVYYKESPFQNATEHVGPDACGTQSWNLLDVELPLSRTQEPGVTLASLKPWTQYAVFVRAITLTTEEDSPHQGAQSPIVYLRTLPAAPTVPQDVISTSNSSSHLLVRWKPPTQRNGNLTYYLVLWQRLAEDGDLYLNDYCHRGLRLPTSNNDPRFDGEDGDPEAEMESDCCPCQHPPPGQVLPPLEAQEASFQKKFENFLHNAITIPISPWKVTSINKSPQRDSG
Sequence of Insulin receptor-related protein (Homo sapiens) (P14616 747-1297 limits assumed): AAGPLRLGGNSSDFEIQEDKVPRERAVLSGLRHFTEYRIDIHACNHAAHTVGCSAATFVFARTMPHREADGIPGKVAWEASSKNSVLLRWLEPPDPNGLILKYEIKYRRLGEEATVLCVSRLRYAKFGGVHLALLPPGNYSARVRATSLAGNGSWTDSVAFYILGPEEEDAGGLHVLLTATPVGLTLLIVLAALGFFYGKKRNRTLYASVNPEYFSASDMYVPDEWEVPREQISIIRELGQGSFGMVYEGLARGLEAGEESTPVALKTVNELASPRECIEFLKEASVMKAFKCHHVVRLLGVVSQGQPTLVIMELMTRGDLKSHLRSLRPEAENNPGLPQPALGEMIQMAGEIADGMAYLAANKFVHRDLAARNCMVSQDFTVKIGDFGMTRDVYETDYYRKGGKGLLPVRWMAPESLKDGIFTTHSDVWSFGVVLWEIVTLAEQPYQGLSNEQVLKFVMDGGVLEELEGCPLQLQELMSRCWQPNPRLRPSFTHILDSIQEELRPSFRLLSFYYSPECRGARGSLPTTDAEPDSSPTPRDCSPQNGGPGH

Sequence of Protein kinase C delta type (Homo sapiens) (Q05655 whole entry, looked up): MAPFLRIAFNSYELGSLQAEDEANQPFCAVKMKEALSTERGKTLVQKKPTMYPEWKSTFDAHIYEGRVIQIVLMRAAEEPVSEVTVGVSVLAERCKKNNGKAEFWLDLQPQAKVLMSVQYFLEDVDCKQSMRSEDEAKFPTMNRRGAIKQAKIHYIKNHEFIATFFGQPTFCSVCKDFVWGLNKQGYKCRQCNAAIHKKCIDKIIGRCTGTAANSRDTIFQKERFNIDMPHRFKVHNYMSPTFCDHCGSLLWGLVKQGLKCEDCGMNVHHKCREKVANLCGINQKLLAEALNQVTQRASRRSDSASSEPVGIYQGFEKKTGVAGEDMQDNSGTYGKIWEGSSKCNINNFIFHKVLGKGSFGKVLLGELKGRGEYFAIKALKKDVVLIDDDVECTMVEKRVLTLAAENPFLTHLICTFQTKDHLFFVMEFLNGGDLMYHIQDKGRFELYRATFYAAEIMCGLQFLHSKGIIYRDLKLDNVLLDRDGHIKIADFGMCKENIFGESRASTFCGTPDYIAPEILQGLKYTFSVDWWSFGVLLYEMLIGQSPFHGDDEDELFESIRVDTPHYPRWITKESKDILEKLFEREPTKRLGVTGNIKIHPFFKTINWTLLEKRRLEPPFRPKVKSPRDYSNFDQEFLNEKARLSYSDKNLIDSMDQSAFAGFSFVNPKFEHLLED
Sequence of Fibroblast growth factor receptor 4 (Homo sapiens) (P22455 22-802 limits assumed): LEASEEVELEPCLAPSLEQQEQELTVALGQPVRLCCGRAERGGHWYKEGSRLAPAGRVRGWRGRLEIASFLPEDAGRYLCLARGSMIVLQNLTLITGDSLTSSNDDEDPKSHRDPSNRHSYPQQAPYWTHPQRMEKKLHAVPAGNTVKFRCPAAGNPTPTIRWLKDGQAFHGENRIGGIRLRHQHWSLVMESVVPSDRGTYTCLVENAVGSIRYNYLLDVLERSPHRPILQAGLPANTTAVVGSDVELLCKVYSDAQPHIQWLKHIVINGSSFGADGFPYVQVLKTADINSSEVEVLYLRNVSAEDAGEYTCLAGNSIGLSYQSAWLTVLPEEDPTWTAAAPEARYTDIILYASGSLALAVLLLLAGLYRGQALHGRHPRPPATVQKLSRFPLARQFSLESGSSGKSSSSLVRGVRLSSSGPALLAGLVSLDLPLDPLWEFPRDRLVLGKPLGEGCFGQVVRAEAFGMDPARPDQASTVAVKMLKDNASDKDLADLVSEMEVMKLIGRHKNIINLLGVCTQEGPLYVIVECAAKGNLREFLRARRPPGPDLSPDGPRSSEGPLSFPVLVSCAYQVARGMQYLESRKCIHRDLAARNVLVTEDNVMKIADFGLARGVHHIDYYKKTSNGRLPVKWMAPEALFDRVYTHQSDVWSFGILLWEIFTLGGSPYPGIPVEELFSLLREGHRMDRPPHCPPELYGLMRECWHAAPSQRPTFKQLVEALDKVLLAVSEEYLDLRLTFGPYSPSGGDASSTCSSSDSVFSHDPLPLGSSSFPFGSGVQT
Sequence of Ephrin type-A receptor 2 (Homo sapiens) (P29317 whole entry): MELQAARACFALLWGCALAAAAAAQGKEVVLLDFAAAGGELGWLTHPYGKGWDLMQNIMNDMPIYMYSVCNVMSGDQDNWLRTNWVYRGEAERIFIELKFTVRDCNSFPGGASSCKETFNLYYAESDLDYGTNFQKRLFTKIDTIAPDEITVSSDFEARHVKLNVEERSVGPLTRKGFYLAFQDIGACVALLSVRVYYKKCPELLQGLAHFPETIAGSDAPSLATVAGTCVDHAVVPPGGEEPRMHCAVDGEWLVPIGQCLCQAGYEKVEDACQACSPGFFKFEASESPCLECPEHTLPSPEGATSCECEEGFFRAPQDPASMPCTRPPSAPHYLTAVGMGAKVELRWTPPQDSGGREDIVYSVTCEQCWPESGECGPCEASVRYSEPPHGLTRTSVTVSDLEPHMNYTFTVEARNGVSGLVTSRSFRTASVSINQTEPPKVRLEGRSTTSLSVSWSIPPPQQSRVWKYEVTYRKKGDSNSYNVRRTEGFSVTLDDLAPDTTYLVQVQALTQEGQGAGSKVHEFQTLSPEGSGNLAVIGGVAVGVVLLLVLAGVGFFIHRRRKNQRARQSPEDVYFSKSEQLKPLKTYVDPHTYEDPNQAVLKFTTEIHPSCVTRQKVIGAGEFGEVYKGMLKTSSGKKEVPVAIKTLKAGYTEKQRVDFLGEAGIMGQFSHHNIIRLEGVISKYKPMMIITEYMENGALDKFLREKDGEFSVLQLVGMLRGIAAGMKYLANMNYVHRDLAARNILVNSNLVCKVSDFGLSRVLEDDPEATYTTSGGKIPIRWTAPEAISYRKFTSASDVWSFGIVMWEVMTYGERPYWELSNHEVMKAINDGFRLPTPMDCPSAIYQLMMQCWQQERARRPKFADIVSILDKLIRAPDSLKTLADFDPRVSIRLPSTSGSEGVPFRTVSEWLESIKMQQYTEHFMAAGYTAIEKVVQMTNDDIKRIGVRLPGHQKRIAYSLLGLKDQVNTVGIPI
Sequence of Ribosomal protein S6 kinase alpha-4 (Homo sapiens) (O75676 whole entry, looked up): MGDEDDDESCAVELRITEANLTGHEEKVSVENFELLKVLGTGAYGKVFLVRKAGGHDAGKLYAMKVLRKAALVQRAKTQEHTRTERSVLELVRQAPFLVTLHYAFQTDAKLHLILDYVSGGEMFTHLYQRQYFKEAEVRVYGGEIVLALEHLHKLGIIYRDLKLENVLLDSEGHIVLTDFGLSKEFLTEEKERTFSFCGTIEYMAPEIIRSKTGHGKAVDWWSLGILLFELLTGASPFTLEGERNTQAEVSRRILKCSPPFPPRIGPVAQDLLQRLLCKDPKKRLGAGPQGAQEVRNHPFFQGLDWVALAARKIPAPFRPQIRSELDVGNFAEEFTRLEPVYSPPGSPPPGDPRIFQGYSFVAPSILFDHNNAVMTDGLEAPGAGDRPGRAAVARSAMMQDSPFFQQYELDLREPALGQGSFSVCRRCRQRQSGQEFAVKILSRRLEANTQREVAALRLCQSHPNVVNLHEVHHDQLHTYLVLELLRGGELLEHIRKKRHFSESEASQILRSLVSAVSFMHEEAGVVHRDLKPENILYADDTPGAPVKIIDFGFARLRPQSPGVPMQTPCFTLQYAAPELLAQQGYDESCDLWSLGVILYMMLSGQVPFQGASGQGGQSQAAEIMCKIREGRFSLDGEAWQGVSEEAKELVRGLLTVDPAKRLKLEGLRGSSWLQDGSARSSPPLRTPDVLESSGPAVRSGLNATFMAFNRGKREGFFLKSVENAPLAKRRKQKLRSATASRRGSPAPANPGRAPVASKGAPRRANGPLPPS
Sequence of Calcium/calmodulin-dependent protein kinase type II subunit delta (Homo sapiens) (Q13557 whole entry): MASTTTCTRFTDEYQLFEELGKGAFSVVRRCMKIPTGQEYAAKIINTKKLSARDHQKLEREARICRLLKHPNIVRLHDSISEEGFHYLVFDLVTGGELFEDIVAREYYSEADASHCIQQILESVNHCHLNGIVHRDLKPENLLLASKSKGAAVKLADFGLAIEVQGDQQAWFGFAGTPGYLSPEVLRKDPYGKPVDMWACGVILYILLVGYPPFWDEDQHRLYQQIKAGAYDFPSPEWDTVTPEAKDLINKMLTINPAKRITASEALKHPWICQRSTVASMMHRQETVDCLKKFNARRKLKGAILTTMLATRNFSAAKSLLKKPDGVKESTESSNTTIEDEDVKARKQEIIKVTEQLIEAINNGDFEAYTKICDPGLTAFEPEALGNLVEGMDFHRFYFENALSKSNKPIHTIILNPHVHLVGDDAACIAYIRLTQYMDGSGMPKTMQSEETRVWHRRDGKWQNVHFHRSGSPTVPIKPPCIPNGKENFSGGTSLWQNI

| SMILES | residual activity [1] [%] | residual activity [2] [%] | residual activity [3] [%] | residual activity [4] [%] | residual activity [5] [%] | residual activity [6] [%] | residual activity [7] [%] | IC50 (Aurora kinase A) [nM] | residual activity [8] [%] | residual activity [9] [%] | residual activity [10] [%] | residual activity [11] [%] | residual activity [12] [%] |
| --- | --- | --- | --- | --- | --- | --- | --- | --- | --- | --- | --- | --- | --- |
| COc1cc2c(Oc3ccc(-c4nc5ccccc5s4)cc3)ncnc2cc1OCCCN1CCN(C)CC1 | 87 | 135 | 103 | 96 | 287 | 47 | 92 | 82 | 80 | 103 | 236 | 111 | 105 |
| COc1cc2c(Oc3ccc(-c4nc5ccccc5s4)cc3)ncnc2cc1OCCCN1CCCC1 | 92 | 162 | 83 | 110 | 205 | 54 | 96 | 170 | 89 | 93 | 182 | 97 | 96 |
| COc1cc2c(Oc3ccc(-c4nc5ccccc5s4)cc3F)ncnc2cc1OCCCN1CCN(C)CC1 | 91 | 142 | 102 | 91 | 118 | 38 | 97 | 220 | 79 | 94 | 143 | 109 | 73 |
